# Data published in ChEMBL document CHEMBL2157949 (J Med Chem, 2012).
# Test system: not listed separately
# Test: Growth inhibition of Chinese hamster PC43-10 cells expressing reduced folate carrier incubated for 96 hrs by CellTiter-blue cell viability assay
# Assay type: functional, cell-based
# Conditions: Cricetulus griseus, PC43-10, 96 h
row,Compound,IC50 [µM]
1,Nc1nc2[nH]c(CCCCc3ccc(C(=O)N[C@@H](CCC(=O)O)C(=O)O)s3)cc2c(=O)[nH]1,> 1
2,Nc1nc2[nH]c(CCC#Cc3csc(C(=O)N[C@@H](CCC(=O)O)C(=O)O)c3)cc2c(=O)[nH]1,> 1
3,Nc1nc2[nH]c(CCC#Cc3ccc(C(=O)N[C@@H](CCC(=O)O)C(=O)O)s3)cc2c(=O)[nH]1,> 1

# Test system: R2
# Test: Growth inhibition of Chinese hamster R2 cells expressing empty vector control incubated for 96 hrs by CellTiter-blue cell viability assay
# Conditions: Cricetulus griseus, R2, 96 h
row,Compound,IC50 [µM]
1,Nc1nc2[nH]c(CCCCc3ccc(C(=O)N[C@@H](CCC(=O)O)C(=O)O)s3)cc2c(=O)[nH]1,> 1
2,Nc1nc2[nH]c(CCC#Cc3csc(C(=O)N[C@@H](CCC(=O)O)C(=O)O)c3)cc2c(=O)[nH]1,> 1
3,Nc1nc2[nH]c(CCC#Cc3ccc(C(=O)N[C@@H](CCC(=O)O)C(=O)O)s3)cc2c(=O)[nH]1,> 1

# Test system: R2
# Test: Growth inhibition of Chinese hamster R2 cells deficient in reduced folate carrier and human folate receptor alpha incubated for 96 hrs by CellTiter-blue cell viability assay
# Assay type: cell-based, Cricetulus griseus
# Conditions: R2, 96 h
row,Compound,IC50 [µM]
1,Nc1nc2[nH]c(CCCCc3ccc(C(=O)N[C@@H](CCC(=O)O)C(=O)O)s3)cc2c(=O)[nH]1,> 1
2,Nc1nc2[nH]c(CCC#Cc3csc(C(=O)N[C@@H](CCC(=O)O)C(=O)O)c3)cc2c(=O)[nH]1,> 1
3,Nc1nc2[nH]c(CCC#Cc3ccc(C(=O)N[C@@H](CCC(=O)O)C(=O)O)s3)cc2c(=O)[nH]1,> 1

# Molecular target: T1, Trifunctional purine biosynthetic protein adenosine-3 (Homo sapiens, UniProt P22102)
# T1 sequence (P22102 whole entry): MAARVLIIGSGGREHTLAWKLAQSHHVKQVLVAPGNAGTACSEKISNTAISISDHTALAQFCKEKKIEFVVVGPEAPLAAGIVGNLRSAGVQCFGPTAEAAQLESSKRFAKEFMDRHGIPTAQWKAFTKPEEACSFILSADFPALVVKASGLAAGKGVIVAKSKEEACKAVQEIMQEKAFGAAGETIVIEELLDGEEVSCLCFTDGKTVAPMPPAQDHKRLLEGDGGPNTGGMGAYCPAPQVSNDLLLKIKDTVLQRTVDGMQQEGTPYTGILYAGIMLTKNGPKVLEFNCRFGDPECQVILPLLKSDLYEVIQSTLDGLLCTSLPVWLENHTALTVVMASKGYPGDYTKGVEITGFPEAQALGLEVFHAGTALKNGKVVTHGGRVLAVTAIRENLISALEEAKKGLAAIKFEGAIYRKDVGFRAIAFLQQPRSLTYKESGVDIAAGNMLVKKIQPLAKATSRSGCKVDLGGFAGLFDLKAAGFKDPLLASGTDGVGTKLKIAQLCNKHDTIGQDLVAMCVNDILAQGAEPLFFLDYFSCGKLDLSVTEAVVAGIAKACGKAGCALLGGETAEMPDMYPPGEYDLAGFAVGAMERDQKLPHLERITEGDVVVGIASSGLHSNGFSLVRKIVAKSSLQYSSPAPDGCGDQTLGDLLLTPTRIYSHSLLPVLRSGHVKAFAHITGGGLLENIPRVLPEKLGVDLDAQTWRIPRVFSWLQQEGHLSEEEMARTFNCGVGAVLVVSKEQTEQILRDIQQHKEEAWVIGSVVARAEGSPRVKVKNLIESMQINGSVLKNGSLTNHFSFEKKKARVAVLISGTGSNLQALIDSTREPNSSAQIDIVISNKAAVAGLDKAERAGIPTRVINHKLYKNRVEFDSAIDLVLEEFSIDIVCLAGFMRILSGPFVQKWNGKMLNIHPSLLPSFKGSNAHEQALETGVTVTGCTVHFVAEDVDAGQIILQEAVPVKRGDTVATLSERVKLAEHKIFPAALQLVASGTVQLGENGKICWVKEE
# Test: Inhibition of GARFTase in human IGROV1 cells assessed as reduction in [14C]glycine incorporation into [14C]formyl GAR incubated for 15 hrs in complete folate free RPMI medium in presence of 2 nM leucovorin
# Assay type: cell-based, IGROV-1
# Conditions: not given
row,Compound,IC50 [µM]
1,Nc1nc2[nH]c(CCCCc3ccc(C(=O)N[C@@H](CCC(=O)O)C(=O)O)s3)cc2c(=O)[nH]1,0.00346

# Test system: KB
# Test: Growth inhibition of human KB cells endogenously expressing RFC/FRalpha/PCFT in presence of 50 nM leucovorin incubated for 96 hrs by CellTiter-blue cell viability assay
# Assay type: functional, cell-based
# Conditions: not given
# In short: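 KB cells in complete folate-free RPMI 1640 with 10% dialyzed FBS and LCV at 50 nM (versus the standard 2 nM), exposed to a range of antifolate concentrations for up to 96 h. Cell density read by CellTiter-blue fluorescence and normalized to drug-free cells. Representative data from experiments run in duplicate.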
row,Compound,IC50 [µM]
1,Nc1nc2[nH]c(CCCCc3ccc(C(=O)N[C@@H](CCC(=O)O)C(=O)O)s3)cc2c(=O)[nH]1,0.0022

# Test system: not listed separately
# Test: Growth inhibition of Chinese hamster RT16 cells expressing human folate receptor alpha incubated for 96 hrs in presence of folic acid by CellTiter-blue cell viability assay
# Assay type: functional, cell-based
# Conditions: Cricetulus griseus, RT16, 96 h
row,Compound,IC50 [µM]
1,Nc1nc2[nH]c(CCCCc3ccc(C(=O)N[C@@H](CCC(=O)O)C(=O)O)s3)cc2c(=O)[nH]1,> 1
2,Nc1nc2[nH]c(CCC#Cc3csc(C(=O)N[C@@H](CCC(=O)O)C(=O)O)c3)cc2c(=O)[nH]1,> 1
3,Nc1nc2[nH]c(CCC#Cc3ccc(C(=O)N[C@@H](CCC(=O)O)C(=O)O)s3)cc2c(=O)[nH]1,> 1

# Test system: KB
# Test: Inhibition of colony formation of human KB cells endogenously expressing RFC/FRalpha/PCFT incubated for 14 days by methylene blue staining based clonogenicty assay
# Assay type: functional, cell-based
# Conditions: 336 h
row,Compound,IC50 [µM]
1,Nc1nc2[nH]c(CCCCc3ccc(C(=O)N[C@@H](CCC(=O)O)C(=O)O)s3)cc2c(=O)[nH]1,0.0002

# Test system: KB
# Test: Growth inhibition of human KB cells endogenously expressing RFC/FRalpha/PCFT in presence of folic acid incubated for 96 hrs by CellTiter-blue cell viability assay
# Assay type: functional, cell-based
# Conditions: not given
row,IC50 [µM],Compound
1,> 1,Nc1nc2[nH]c(CCC#Cc3csc(C(=O)N[C@@H](CCC(=O)O)C(=O)O)c3)cc2c(=O)[nH]1
2,> 1,Nc1nc2[nH]c(CCC#Cc3ccc(C(=O)N[C@@H](CCC(=O)O)C(=O)O)s3)cc2c(=O)[nH]1

row,Compound,IC50 [µM]
1,Nc1nc2[nH]c(CCCCc3ccc(C(=O)N[C@@H](CCC(=O)O)C(=O)O)s3)cc2c(=O)[nH]1,> 1

# Test system: IGROV-1
# Test: Growth inhibition of human IGROV1 cells endogenously expressing RFC/FRalpha/PCFT in presence of folic acid incubated for 96 hrs by CellTiter-blue cell viability assay
# Assay type: functional, cell-based
# Conditions: IGROV-1, 96 h
row,Compound,IC50 [µM]
1,Nc1nc2[nH]c(CCCCc3ccc(C(=O)N[C@@H](CCC(=O)O)C(=O)O)s3)cc2c(=O)[nH]1,> 1
2,Nc1nc2[nH]c(CCC#Cc3csc(C(=O)N[C@@H](CCC(=O)O)C(=O)O)c3)cc2c(=O)[nH]1,> 1
3,Nc1nc2[nH]c(CCC#Cc3ccc(C(=O)N[C@@H](CCC(=O)O)C(=O)O)s3)cc2c(=O)[nH]1,> 1

# Test system: not listed separately
# Test: Growth inhibition of Chinese hamster RT16 cells expressing human folate receptor alpha incubated for 96 hrs by CellTiter-blue cell viability assay
# Assay type: functional, cell-based
# Conditions: Cricetulus griseus, RT16, 96 h
row,Compound,IC50 [µM]
1,Nc1nc2[nH]c(CCC#Cc3csc(C(=O)N[C@@H](CCC(=O)O)C(=O)O)c3)cc2c(=O)[nH]1,0.0135
2,Nc1nc2[nH]c(CCC#Cc3ccc(C(=O)N[C@@H](CCC(=O)O)C(=O)O)s3)cc2c(=O)[nH]1,0.0121

# Test system: R2
# Test: Growth inhibition of Chinese hamster R2 cells expressing human PCFT incubated for 96 hrs by CellTiter-blue cell viability assay
# Assay type: functional, cell-based, Cricetulus griseus
# Conditions: R2, 96 h
# In short: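 R2/hPCFT4 CHO cells maintained beforehand in folate-free RPMI 1640 with dialyzed FBS, 25 nM LCV and G418. Assay: ~2500–5000 cells/well in folate-free RPMI 1640 (pH 7.2) with 25 nM LCV, 10% dialyzed FBS, antibiotics and L-glutamine, over a range of drug concentrations.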
row,Compound,IC50 [µM]
1,Nc1nc2[nH]c(CCC#Cc3csc(C(=O)N[C@@H](CCC(=O)O)C(=O)O)c3)cc2c(=O)[nH]1,> 1
2,Nc1nc2[nH]c(CCC#Cc3ccc(C(=O)N[C@@H](CCC(=O)O)C(=O)O)s3)cc2c(=O)[nH]1,> 1

# Test system: KB
# Test: Growth inhibition of human KB cells endogenously expressing RFC/FRalpha/PCFT incubated for 96 hrs by CellTiter-blue cell viability assay
# Assay type: functional, cell-based
# Conditions: not given
row,IC50 [µM],Compound
1,> 1,Nc1nc2[nH]c(CCC#Cc3csc(C(=O)N[C@@H](CCC(=O)O)C(=O)O)c3)cc2c(=O)[nH]1
2,> 1,Nc1nc2[nH]c(CCC#Cc3ccc(C(=O)N[C@@H](CCC(=O)O)C(=O)O)s3)cc2c(=O)[nH]1

# Test system: IGROV-1
# Test: Growth inhibition of human IGROV1 cells endogenously expressing RFC/FRalpha/PCFT incubated for 96 hrs by CellTiter-blue cell viability assay
# Assay type: functional, cell-based
# Conditions: IGROV-1, 96 h
row,Compound,IC50 [µM]
1,Nc1nc2[nH]c(CCC#Cc3csc(C(=O)N[C@@H](CCC(=O)O)C(=O)O)c3)cc2c(=O)[nH]1,> 1
2,Nc1nc2[nH]c(CCC#Cc3ccc(C(=O)N[C@@H](CCC(=O)O)C(=O)O)s3)cc2c(=O)[nH]1,> 1

# Molecular target: Folate receptor alpha (Homo sapiens) (UniProt P15328)
# Test: not given
# Assay type: cell-based
# Conditions: CHO
# Folate receptor alpha (Homo sapiens), sequence (P15328 25-234 limits assumed): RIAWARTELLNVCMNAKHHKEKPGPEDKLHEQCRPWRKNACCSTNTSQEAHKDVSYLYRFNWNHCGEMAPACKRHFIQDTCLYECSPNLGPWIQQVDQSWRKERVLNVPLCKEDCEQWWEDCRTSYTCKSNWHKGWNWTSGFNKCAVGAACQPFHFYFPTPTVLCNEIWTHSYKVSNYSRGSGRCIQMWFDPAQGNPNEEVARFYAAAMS
row,Compound,relative binding affinity (RBA)
1,Nc1nc2[nH]c(CCCCc3ccc(C(=O)N[C@@H](CCC(=O)O)C(=O)O)s3)cc2c(=O)[nH]1,> 1
